The source of these data is ChEMBL document CHEMBL4811235, “Design, synthesis, biological evaluation and structure-activity relationship study of quinazolin-4(3H)-one derivatives as novel USP7 inhibitors” (Eur J Med Chem, 2021).

What is called IC50 is the concentration that gives 50% inhibition. What is called inhibition is the percentage by which the read-out fell short of the control. Broadly, the Kd is the equilibrium constant for the complex coming apart.

The source made the active and inactive calls. The calls are words filed in the database; no cut-off is given here.

The target in assay [1] is T1, Ubiquitin carboxyl-terminal hydrolase 7 (Homo sapiens, UniProt Q93009). In words: Inhibition of recombinant USP7 catalytic domain (unknown origin) using UbA10 as substrate incubated with substrate for 75 mins followed by compound addition and measured after 1 hr by TR-FRET assay. Put shortly: (§1)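 TR-FRET deubiquitinase assay. The recombinant USP7 catalytic domain was mixed with compound (from 2.5 mM DMSO stocks) in 50 mM HEPES pH 7.5 with 0.01% Triton X-100 for 10 min at 25 °C. The substrate was GST- and biotin-tagged Ub-A10, incubated for 75 min at 37 °C. Streptavidin-d2/anti-GST-Eu detection reagents were then added for 1 h at 25 °C and the signal read at […]/em 665 nm. IC50 came from regression.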
Target sequence in this assay (Q93009 whole entry, the tested form may be a part): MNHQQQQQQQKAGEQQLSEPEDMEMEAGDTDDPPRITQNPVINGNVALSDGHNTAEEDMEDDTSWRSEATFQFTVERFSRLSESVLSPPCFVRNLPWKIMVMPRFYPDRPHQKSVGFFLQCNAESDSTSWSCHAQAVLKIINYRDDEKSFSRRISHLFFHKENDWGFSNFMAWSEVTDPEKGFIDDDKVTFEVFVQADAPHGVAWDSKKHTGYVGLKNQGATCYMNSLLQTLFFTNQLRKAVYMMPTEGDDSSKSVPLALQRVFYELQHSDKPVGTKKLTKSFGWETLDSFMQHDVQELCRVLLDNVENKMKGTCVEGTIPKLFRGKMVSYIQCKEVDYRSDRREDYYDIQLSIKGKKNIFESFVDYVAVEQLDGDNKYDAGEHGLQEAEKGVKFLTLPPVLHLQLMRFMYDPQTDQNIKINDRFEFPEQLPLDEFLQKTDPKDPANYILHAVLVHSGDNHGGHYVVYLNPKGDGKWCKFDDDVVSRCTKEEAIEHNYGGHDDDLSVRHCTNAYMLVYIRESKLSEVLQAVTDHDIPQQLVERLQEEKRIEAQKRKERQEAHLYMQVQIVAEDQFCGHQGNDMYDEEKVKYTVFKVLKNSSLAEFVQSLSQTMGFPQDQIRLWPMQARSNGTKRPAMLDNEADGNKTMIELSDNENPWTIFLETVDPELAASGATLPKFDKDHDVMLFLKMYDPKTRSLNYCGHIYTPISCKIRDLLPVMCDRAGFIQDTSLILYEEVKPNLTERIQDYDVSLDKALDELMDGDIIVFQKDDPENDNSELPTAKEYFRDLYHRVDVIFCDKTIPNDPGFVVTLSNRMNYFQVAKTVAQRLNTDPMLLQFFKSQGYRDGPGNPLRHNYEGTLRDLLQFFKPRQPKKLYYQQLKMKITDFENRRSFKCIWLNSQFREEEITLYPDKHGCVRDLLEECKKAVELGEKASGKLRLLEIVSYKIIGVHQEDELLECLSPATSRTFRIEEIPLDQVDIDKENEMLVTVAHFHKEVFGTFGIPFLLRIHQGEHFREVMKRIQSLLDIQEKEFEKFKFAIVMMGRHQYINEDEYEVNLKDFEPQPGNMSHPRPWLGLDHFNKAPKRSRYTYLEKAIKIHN

In assay [2] the target is T1, Ubiquitin carboxyl-terminal hydrolase 7. In words: Inhibition of USP7 in human BGC-823 cells assessed as upregulation of p21 protein expression by Western blot analysis. It is filed as cell-based. A general note: In western blotting, separated proteins are transferred to a membrane and probed.
Target sequence in this assay (Q93009 whole entry, looked up, the tested form may be a part): as the sequence (Q93009 whole entry, the tested form may be a part) above
Assay [3] has the same target. As to the kind of experiment: Inhibition of recombinant USP7 catalytic domain (unknown origin) using UbA10 as substrate incubated with substrate for 75 mins followed by compound addition and measured after 1 hr by TR-FRET assay relative to control. Further details: concentration or dose not given beside the values. In a few lines: as §1
Target sequence in this assay (Q93009 whole entry, looked up, the tested form may be a part): as the sequence (Q93009 whole entry, the tested form may be a part) above
Assay [4] relates to MGC-803. In words: Cytotoxicity against human MGC-803 cells incubated for 4 hrs by MTT assay. To be noted: for IC50: MGC-803, 4 h. It is filed as functional, cell-based. Put shortly:
(§2)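 MTT assay. Compounds were dissolved in DMSO and tested at […] in triplicate. Cells were incubated with MTT at 37 °C for 4 h, the medium was replaced with DMSO, and absorbance was read at 490 nm. IC50 values came from regression.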
For orientation: Tetrazolium assays rely on reduction of a dye to a coloured formazan, in cell work by metabolically active cells.

Assay [5] addresses T1, Ubiquitin carboxyl-terminal hydrolase 7. In words: Inhibition of N-terminal His-FLAG-tagged human USP7 (2 to 1102 residues) expressed in baculovirus infected Sf9 cells using Ub-AMC as substrate preincubated with enzyme for 40 mins followed by substrate addition for 30 mins by fluorescence plate reader analysis. In a few lines:
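USP7 activity with a commercial Ub-AMC inhibitor screening kit. Compound working solutions were made in 1X buffer containing 6.5 mM DTT. USP7 was added and preincubated for 40 min at 25 °C. Ub-AMC, diluted 800-fold, was added for 30 min at 25 °C. Fluorescence was read at ex 360/em 460 nm, and IC50 came from regression.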
Target sequence in this assay (Q93009 whole entry, the tested form may be a part): as above

Assay [6] relates to MGC-803. As to the kind of experiment: Cytotoxicity against human MGC-803 cells at 50 uM incubated for 4 hrs by MTT assay relative to control. In kind it is functional.
Assay [7] has as its system BGC-823. As to the kind of experiment: Cytotoxicity against human BGC-823 cells at 50 uM incubated for 4 hrs by MTT assay relative to control. It is filed as functional.
Assay [8] concerns BGC-823. In words: Cytotoxicity against human BGC-823 cells incubated for 4 hrs by MTT assay. It is filed as functional, cell-based. In a few lines:
as §2

Assay [9] has as its target T1, Ubiquitin carboxyl-terminal hydrolase 7. As to the kind of experiment: Binding affinity to recombinant USP7 (208 to 560 residues) (unknown origin) assessed as dissociation constant by biolayer interferometry. Background: Biolayer interferometry detects binding as a change in optical thickness at a sensor tip.
Target sequence in this assay (Q93009 whole entry, the tested form may be a part): as above
Assay [10] has as its system MGC-803. As to the kind of experiment: Induction of cell cycle arrest in human MGC-803 cells assessed as accumulation of cells at S phase incubated for 72 hrs by propidium iodide staining based flow cytometry. It is filed as functional. In a few lines:
(§3)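 Cell cycle: MGC-803 cells were treated with various compound concentrations for 72 h, harvested, washed in PBS at 4 °C, and stained with a commercial PI cell-cycle kit following its instructions. DNA content was analysed by flow cytometry.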

Assay [11] has as its target T1, Ubiquitin carboxyl-terminal hydrolase 7. As to the kind of experiment: Inhibition of USP7 in human MGC-803 cells assessed as increase in p21 expression level at 2.5 to 10 uM by Western blot analysis. To be noted: dose 2.5-10 µM. It is filed as cell-based.
Target sequence in this assay (Q93009 whole entry, looked up, the tested form may be a part): as the sequence (Q93009 whole entry, the tested form may be a part) above
For assay [12], the system named is MGC-803. As to the kind of experiment: Inhibition of colony formation in human MGC-803 cells after 7 days by crystal violet staining based assay. In kind it is functional, cell-based. To be noted: time 7.0 day. In a few lines: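 Clonogenic assay: MGC-803 cells in log phase were seeded at 200 cells per well, allowed to attach for 12 h at 37 °C in 5% CO2, then exposed to the indicated concentrations or to DMSO for 7 days. Colonies were fixed with 4% paraformaldehyde and stained with 0.1% crystal violet for 15 min.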

The target of assay [13] is T1, Ubiquitin carboxyl-terminal hydrolase 7. As to the kind of experiment: Inhibition of USP7 in human MGC-803 cells assessed as increase in p53 expression level at 2.5 to 10 uM by Western blot analysis. To be noted: dose 2.5-10 µM. In kind it is cell-based.
Target sequence in this assay (Q93009 whole entry, looked up, the tested form may be a part): as the sequence (Q93009 whole entry, the tested form may be a part) above
In assay [14] the test system is MGC-803. As to the kind of experiment: Induction of cell cycle arrest in human MGC-803 cells assessed as accumulation of cells at G0/G1 phase incubated for 72 hrs by propidium iodide staining based flow cytometry. It is filed as functional. In a few lines: as §3
Assay [15] has as its target T1, Ubiquitin carboxyl-terminal hydrolase 7. As to the kind of experiment: Inhibition of USP7 in human MGC-803 cells assessed as decrease in MDM2 protein level by Western blot analysis. It is filed as cell-based. To be noted: time 0.5-7 hrs, TDE = time-dependent effect.
Target sequence in this assay (Q93009 whole entry, looked up, the tested form may be a part): as the sequence (Q93009 whole entry, the tested form may be a part) above

Take `CN(C)CCNc1ccc2c(=O)n(CC3(O)CCN(C(=O)CCc4ccccc4)CC3)cnc2c1`: in [1], the 50% inhibitory concentration (IC50) came to 5.98 µM. Also, in assay [2], the inhibition result is “Dose-Dependent Effect”.
Regarding `O=C(/C=C/c1ccccc1)N1CCC(O)(Cn2cnc3cc(Cl)ccc3c2=O)CC1`, the inhibition in assay [3] was determined as 32.6%.
In the case of `O=C(c1ccccn1)N1CCC(O)(Cn2cnc3cc(Cl)ccc3c2=O)CC1`, the concentration for half-maximal inhibition (IC50) in assay [1] is greater than 50 µM. In addition, the inhibition in assay [3] is less than 50%.
On to `O=C(CCc1ccccc1)N1CCC(O)(Cn2cnc3cc(NCCO)ccc3c2=O)CC1`, for which the IC50 in [1] amounted to 16.4 µM.
Regarding `O=C(c1ccccc1[N+](=O)[O-])N1CCC(O)(Cn2cnc3cc(Cl)ccc3c2=O)CC1`, the inhibition in assay [3] worked out at 4.29%.
Consider `O=C(Cc1ccc(C(F)(F)F)cc1)N1CCC(O)(Cn2cnc3cc(Cl)ccc3c2=O)CC1`, for which the half-inhibitory concentration (IC50) in [1] is greater than 50 µM.
Turning to `O=C(c1cccc(Cl)c1Cl)N1CCC(O)(Cn2cnc3cc(Cl)ccc3c2=O)CC1`, the result with MGC-803 [4] was Active.
With `O=C(c1ccccc1)N1CCC(O)(Cn2cnc3cc(Cl)ccc3c2=O)CC1`, the inhibition in [3] worked out at 18.6%.
With `CC(CC(=O)N1CCC(O)(Cn2cnc3cc(Cl)ccc3c2=O)CC1)c1ccccc1` (stereo not given), in [1], the IC50 was 6.79 µM.
On to `CC(CC(=O)N1CCC(O)(Cn2cnc3cc(NCCN(C)C)ccc3c2=O)CC1)c1ccccc1` (stereo not given), for which the results for the half-inhibitory concentration (IC50) in [1] and in [5] were 1.54 µM and 0.595 µM, respectively. Moreover, the inhibition entry in assay [2] is “Dose-Dependent Effect”.
On to `O=C(c1ccc[nH]1)N1CCC(O)(Cn2cnc3cc(Cl)ccc3c2=O)CC1`, for which the IC50 in [1] is greater than 50 µM. Besides, in assay [3], the inhibition was less than 50%.
For `O=C(COc1ccccc1)N1CCC(O)(Cn2cnc3cc(Cl)ccc3c2=O)CC1`, the inhibition in assay [3] is 22.7%.
Still for that read-out and setting: in the case of `Cc1ccc(S(=O)(=O)N2CCC(O)(Cn3cnc4cc(Cl)ccc4c3=O)CC2)cc1` it was 0.8%.
In the case of `CC(CC(=O)N1CCC(O)(Cn2cnc3cc(NCCN4CCCC4)ccc3c2=O)CC1)c1ccccc1` (stereo not given), the inhibition result in assay [2] was “Dose-Dependent Effect”.
With `O=C(c1cccnc1)N1CCC(O)(Cn2cnc3cc(Cl)ccc3c2=O)CC1`, the concentration for half-maximal inhibition (IC50) in assay [1] was greater than 50 µM. Moreover, the inhibition in assay [3] was less than 50%.
Consider `O=C(c1cccc(Br)c1)N1CCC(O)(Cn2cnc3cc(Cl)ccc3c2=O)CC1`, for which the inhibition in assay [3] was 42.2%.
Take `Nc1cc(Cl)ccc1C(=O)N1CCC(O)(Cn2cnc3cc(Cl)ccc3c2=O)CC1`: the inhibition in [3] was 46.5%. In addition, the outcome in the assay on MGC-803 [4] was Active.
Turning to `O=C(CCc1ccccc1)N1CCC(O)(Cn2cnc3cc(Cl)ccc3c2=O)CC1`, the inhibition at 50 µM was 31.4% in the assay on MGC-803 [6] and 8.45% in the assay with BGC-823 [7]. For the same compound, in assay [1], the IC50 came out at 23.1 µM. For the same compound, the outcome with BGC-823 [8] and in the assay on MGC-803 [4] was inactive.
On to `O=C(CCc1ccccc1)N1CCC(O)(Cn2cnc3cc(Br)ccc3c2=O)CC1`, for which the 50% inhibitory concentration (IC50) in assay [1] came out at 27.4 µM.
As to `O=C(CCc1ccccc1)N1CCC(O)(Cn2cnc3cc(NCCN4CCCCC4)ccc3c2=O)CC1`, the IC50 in assay [1] amounted to 37 µM.
On to `O=C(c1ccc(O)cc1)N1CCC(O)(Cn2cnc3cc(Cl)ccc3c2=O)CC1`, for which the result in the assay with BGC-823 [8] and in the assay on MGC-803 [4] was Active.
With `O=C(CCc1ccccc1)N1CCC(O)(Cn2cnc3cc(NCCN4CCCC4)ccc3c2=O)CC1`, the Kd in assay [9] is 77 µM. Further, the inhibition at 50 µM with MGC-803 [6] turned out to be 31%; in the assay on BGC-823 [7], 28.4%. In addition, the outcome in the assay with MGC-803 [10] and with MGC-803 [14] was Active. For the same compound, the IC50 in assay [1] was 4.86 µM; in assay [5], 5.05 µM. Also, the inhibition entry (in [11]; in the assay with MGC-803 [12]; in [13]) was “Active” throughout. Further, the inhibition result in [15] was “Tde”.
Take `Nc1cc(Br)ccc1C(=O)N1CCC(O)(Cn2cnc3cc(Cl)ccc3c2=O)CC1`: in the assay with BGC-823 [7], 50 µM produced 52% inhibition. Moreover, the results for the IC50 (in assay [1]; in the assay with MGC-803 [4]) were 46.3 µM and 30 µM, respectively. Moreover, the result in the assay with BGC-823 [8] was Active.
With `O=C(Cc1cccc2ccccc12)N1CCC(O)(Cn2cnc3cc(Cl)ccc3c2=O)CC1`, the half-maximal inhibitory concentration (IC50) in assay [1] was greater than 50 µM.
Regarding `COc1ccccc1CNc1ccc2c(=O)n(CC3(O)CCN(C(=O)CCc4ccccc4)CC3)cnc2c1`, the inhibition in assay [3] was found to be 45.9%.
`O=C(c1ccc([N+](=O)[O-])cc1)N1CCC(O)(Cn2cnc3cc(Cl)ccc3c2=O)CC1`: the inhibition in assay [3] came to 58.3%.
Regarding `O=C(CCc1ccccc1)N1CCC(O)(Cn2cnc3cc(NCc4ccccc4Cl)ccc3c2=O)CC1`, the inhibition at 50 µM with MGC-803 [6] worked out at 86.7%; in the assay on BGC-823 [7], 58.2%. The IC50 in the assay on BGC-823 [8] (BGC-823, 4 h) is 43.1 µM; in the assay with MGC-803 [4], 29.7 µM. Moreover, the inhibition in [3] came to 49.1%.
As for `O=C(CCc1ccccc1)N1CCC(O)(Cn2cnc3cc(NCc4ccc(Cl)cc4)ccc3c2=O)CC1`, the inhibition in [3] came to 49.9%.
In the case of `O=C(COc1cccc2ccccc12)N1CCC(O)(Cn2cnc3cc(Cl)ccc3c2=O)CC1`, the outcome in the assay with BGC-823 [8] and in the assay on MGC-803 [4] was Active. In addition, the inhibition in [3] is 9.83%.
For `O=C(CCc1ccccc1)N1CCC(O)(Cn2cnc3cc(NCc4ccco4)ccc3c2=O)CC1`, the IC50 in assay [1] is 9.8 µM.
The compound `O=C(CCc1ccccc1)N1CCC(O)(Cn2cnc3cc(NCCc4ccccc4)ccc3c2=O)CC1` showed an inhibition at 50 µM with BGC-823 [7] of 54%. Moreover, the IC50 in assay [1] was determined as 15.3 µM; with MGC-803 [4] it was 32.1 µM. Moreover, in the assay with BGC-823 [8], the result was Active.
